Results from ChEMBL document CHEMBL4382240, “Discovery of novel 2,5-dihydroxyterephthalamide derivatives as multifunctional agents for the treatment of Alzheimer's disease” (Bioorg Med Chem, 2018).
The source made the active and inactive calls. No cut-off for these calls is given here.

What was measured:
[1] = Anti-inflammatory activity in […] cells assessed as inhibition of LPS-stimulated NO release at 2.5 uM preincubated for 30 mins followed by LPS stimulation and measured after 24 hrs by Griess reagent based assay relative to control; type: functional; settings: BV-2
Summary of the method: (§1)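 BV-2 cells cultured 24 h in DMEM (10% FBS, glutamine, pyruvate, pen/strep) at 37 °C, 5% CO2. Compound (DMSO stock diluted in PBS) added 30 min before LPS (1.0 µg/mL), then 24 h. Nitrite in supernatant measured by Griess reagent for 10 min at room temperature, A540, against a NaNO2 standard curve. Triplicate wells; mean ± SD of three independent experiments.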

[2] = Anti-inflammatory activity in […] cells assessed as inhibition of LPS-stimulated NO release at 10 uM preincubated for 30 mins followed by LPS stimulation and measured after 24 hrs by Griess reagent based assay relative to control; type: functional; settings: BV-2; summary of the method: as §1
[3] = Anti-inflammatory activity in […] cells assessed as inhibition of LPS-stimulated TNFalpha release at 2.5 uM preincubated for 30 mins followed by LPS stimulation and measured after 24 hrs by ELISA relative to control; type: functional; settings: BV-2
Summary of the method: (§2)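 Confluent BV-2 cells in DMEM preincubated 30 min with compound, tested over 0.5–10 µM, then stimulated with LPS (1.0 µg/mL) for 24 h. Released TNF-α measured by ELISA following kit instructions. Triplicate wells; mean ± SD of three independent experiments.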

Homo sapiens [4] = species: Homo sapiens; assay: Anti-inflammatory activity in […] cells assessed as inhibition of LPS-stimulated NO release preincubated for 30 mins followed by LPS stimulation and measured after 24 hrs by Griess reagent based assay; type: functional, cell-based
Butyrylcholinesterase = Butyrylcholinesterase (Rattus norvegicus, UniProt Q9JKC1); assay: Inhibition of rat serum BuChE using butyrylthiocholine iodide as substrate after 15 mins by Ellman's method; type: ADME
Acetylcholinesterase [5] = target: Acetylcholinesterase (Electrophorus electricus, UniProt O42275); assay: Inhibition of electric eel AChE using acetylthiocholine iodide as substrate after 15 mins by Ellman's method
Homo sapiens [6] = species: Homo sapiens; assay: Anti-inflammatory activity in […] cells assessed as inhibition of LPS-stimulated TNFalpha release preincubated for 30 mins followed by LPS stimulation and measured after 24 hrs by ELISA; type: functional, cell-based; summary of the method: as §2
[7] = target: T1, Amyloid-beta precursor protein (Homo sapiens, UniProt P05067); assay: Inhibition of human amyloid beta (1 to 42) self-induced aggregation at 25 uM after 24 hrs by Thioflavin T based fluorometric assay relative to control
Summary of the method: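 Aβ1-42 (25 µM final) incubated with compound (25 µM final) in 50 mM phosphate buffer, pH 7.4, for 24 h at 37 °C under a sealing film. ThT (5 µM) in 50 mM glycine-NaOH, pH 8.5, then added and fluorescence measured. Triplicate; mean ± SD of three independent experiments.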

[8] = Inhibition of Cu2+ induced human amyloid beta (1 to 42) aggregation at 25 uM after 24 hrs by Thioflavin T based fluorometric assay relative to control
Summary of the method: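 Aβ1-42 (25 µM) and Cu2+ (25 µM) in HEPES buffer (20 mM, pH 6.6, 150 mM NaCl), with or without compound (25 µM final), incubated 24 h at 37 °C. ThT (5 µM) in glycine-NaOH, pH 8.5, added and fluorescence read. Triplicate; three independent experiments.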

[9] = Anti-inflammatory activity in […] cells assessed as inhibition of LPS-stimulated TNFalpha release at 10 uM preincubated for 30 mins followed by LPS stimulation and measured after 24 hrs by ELISA relative to control; type: functional; settings: BV-2; summary of the method: as §2
Acetylcholinesterase [10] = target: T2, Acetylcholinesterase (Rattus norvegicus, UniProt P37136); assay: Inhibition of rat cortex AChE using acetylthiocholine iodide as substrate after 15 mins by Ellman's method
T2 sequence (P37136 whole entry): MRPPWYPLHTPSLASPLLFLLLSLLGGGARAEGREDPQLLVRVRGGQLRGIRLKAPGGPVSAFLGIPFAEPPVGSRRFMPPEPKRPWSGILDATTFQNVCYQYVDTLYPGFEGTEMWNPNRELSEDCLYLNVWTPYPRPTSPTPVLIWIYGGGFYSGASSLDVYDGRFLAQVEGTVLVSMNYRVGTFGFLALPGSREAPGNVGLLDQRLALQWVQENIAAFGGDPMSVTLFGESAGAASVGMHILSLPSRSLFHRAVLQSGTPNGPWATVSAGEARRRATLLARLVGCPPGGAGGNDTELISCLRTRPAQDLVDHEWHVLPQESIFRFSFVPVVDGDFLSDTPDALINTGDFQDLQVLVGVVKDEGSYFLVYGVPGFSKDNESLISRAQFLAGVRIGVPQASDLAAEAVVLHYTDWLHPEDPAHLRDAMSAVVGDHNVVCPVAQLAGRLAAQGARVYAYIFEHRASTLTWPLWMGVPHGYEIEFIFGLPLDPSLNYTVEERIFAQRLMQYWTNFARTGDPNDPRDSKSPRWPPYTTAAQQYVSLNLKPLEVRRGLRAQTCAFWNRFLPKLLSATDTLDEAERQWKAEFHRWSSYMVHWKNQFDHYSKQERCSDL

[11] = Effect on TNFalpha release in […] cells up to 10 uM after 24 hrs by ELISA; type: ADME, cell-based
Summary of the method: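 BV-2 cells exposed to compound up to 10 µM with no added LPS. TNF-α in the medium measured by ELISA. Mean ± SD of three independent experiments.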

Homo sapiens [12] = species: Homo sapiens; assay: Anti-inflammatory activity in […] cells assessed as inhibition of LPS-stimulated TNFalpha release at 0.5 uM preincubated for 30 mins followed by LPS stimulation and measured after 24 hrs by ELISA; type: functional, cell-based; summary of the method: as §2
[13] = Disaggregation of Cu2+ induced preformed fibrils of human amyloid beta (1 to 42) at 25 uM after 24 hrs by Thioflavin T based fluorometric assay relative to control
Summary of the method: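 Aβ1-42 (25 µM) with Cu2+ (25 µM) in HEPES buffer pre-aggregated 24 h at 37 °C. Compound (25 µM) then added for a further 24 h at 37 °C. Fibril content measured by ThT fluorescence (glycine-NaOH, pH 8.5). Triplicate; three independent experiments.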

[14] = target: T1, Amyloid-beta precursor protein; assay: Disaggregation of self-induced preformed fibrils of human amyloid beta (1 to 42) at 25 uM after 24 hrs by Thioflavin T based fluorometric assay relative to control
Summary of the method: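 Aβ1-42 diluted in HEPES buffer (20 mM, pH 6.6, 150 mM NaCl) and pre-aggregated 24 h at 37 °C. Compound (25 µM) then added for another 24 h at 37 °C on a sealed plate. Remaining fibrils read by ThT fluorescence in glycine-NaOH, pH 8.5. Triplicate; three independent experiments.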

[15] = Effect on NO release in […] cells up to 10 uM after 24 hrs by Griess reagent based assay; type: ADME, cell-based
Summary of the method: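 BV-2 cells in DMEM treated with compound alone, without LPS, up to 10 µM. Nitrite in culture supernatant measured by Griess reagent (A540) against a NaNO2 standard curve. Mean ± SD of three independent experiments.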

[16] = Cytotoxicity against […] cells assessed as decrease in cell viability up to 10 uM measured after 24 hrs by MTT assay; type: cell-based
Summary of the method: (§3)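 BV-2 cells grown 24 h, then treated with compound (0.5, 2.5, 10.0 µM) for 30 min, with or without LPS (1.0 µg/mL), for a further 24 h. MTT (5 mg/mL) added for 4 h, formazan dissolved in DMSO, A490 read. Viability given as percent of untreated cells. Triplicate wells; three independent experiments.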

[17] = Effective permeability of the compound in PBS/EtOH at 100 ug/ml after 18 hrs by PAMPA; type: ADME; settings: read-out: Peff
[18] = Cytotoxicity against […] cells assessed as decrease in cell viability up to 10 uM preincubated for 30 mins followed by LPS stimulation and measured after 24 hrs by MTT assay; type: cell-based; summary of the method: as §3
[19] = Antioxidant activity assessed as trolox equivalent of APPH-induced radical scavenging activity at 5 uM preincubated for 15 mins followed by AAPH addition measured every minute for 90 mins by ORAC fluorescein assay; type: functional
Summary of the method: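 ORAC-FL in 75 mM phosphate buffer, pH 7.4. Fluorescein (150 nM final) and sample (tested at 1–10 µM) incubated 15 min at 37 °C. AAPH (12 mM final) then added, and fluorescence (ex 485/em 535 nm) read every minute for 90 min. Trolox standard 1–8 µM; result expressed as µM Trolox equivalent per µM compound. Duplicate wells; three independent experiments.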

[20] = target: T1, Amyloid-beta precursor protein; assay: Inhibition of human amyloid beta (1 to 42) self-induced aggregation after 24 hrs by Thioflavin T based fluorometric assay
Summary of the method: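 Self-induced Aβ1-42 aggregation (25 µM peptide) in phosphate buffer, pH 7.4, for 24 h at 37 °C with varying compound concentrations. Aggregation read by ThT fluorescence (5 µM ThT, glycine-NaOH pH 8.5).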

Acetylcholinesterase [21] = target: Acetylcholinesterase (Homo sapiens, UniProt P22303); assay: Inhibition of acetylcholinesterase (unknown origin)
Acetylcholinesterase [22] = target: T2, Acetylcholinesterase; assay: Inhibition of rat AChE
Summary of the method: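 Ellman assay using 5% rat cortex homogenate, preincubated 5 min with iso-OMPA (4.0 mmol/L) to block BuChE. Acetylthiocholine iodide (1 mmol/L) with inhibitor dilutions in phosphate buffer ([…], pH 7.40), incubated 15 min at 37 °C. Stopped with 0.2% DTNB, absorbance read at 405 nm. IC50 as mean of three independent experiments, each in triplicate.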

T1 sequence (P05067 whole entry): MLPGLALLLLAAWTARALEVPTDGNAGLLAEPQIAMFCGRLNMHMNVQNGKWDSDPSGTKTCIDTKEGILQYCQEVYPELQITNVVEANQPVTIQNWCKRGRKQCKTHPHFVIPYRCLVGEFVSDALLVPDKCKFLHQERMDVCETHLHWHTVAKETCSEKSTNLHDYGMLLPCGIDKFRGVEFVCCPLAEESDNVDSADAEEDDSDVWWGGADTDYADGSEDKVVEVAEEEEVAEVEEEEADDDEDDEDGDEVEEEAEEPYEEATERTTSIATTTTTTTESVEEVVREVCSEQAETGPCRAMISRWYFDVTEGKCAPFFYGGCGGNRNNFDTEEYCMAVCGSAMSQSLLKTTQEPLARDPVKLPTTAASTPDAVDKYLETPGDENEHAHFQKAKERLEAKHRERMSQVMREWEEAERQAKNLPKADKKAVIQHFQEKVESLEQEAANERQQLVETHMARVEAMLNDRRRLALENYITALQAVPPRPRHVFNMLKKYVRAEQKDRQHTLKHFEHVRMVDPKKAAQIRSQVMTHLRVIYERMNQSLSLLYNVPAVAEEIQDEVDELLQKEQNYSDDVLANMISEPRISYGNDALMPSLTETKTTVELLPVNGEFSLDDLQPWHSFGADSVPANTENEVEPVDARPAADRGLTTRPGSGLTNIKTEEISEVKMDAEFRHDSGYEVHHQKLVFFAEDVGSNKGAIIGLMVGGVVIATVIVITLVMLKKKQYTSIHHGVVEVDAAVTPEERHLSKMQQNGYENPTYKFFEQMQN
Acetylcholinesterase (Electrophorus electricus, UniProt O42275), sequence (O42275 whole entry): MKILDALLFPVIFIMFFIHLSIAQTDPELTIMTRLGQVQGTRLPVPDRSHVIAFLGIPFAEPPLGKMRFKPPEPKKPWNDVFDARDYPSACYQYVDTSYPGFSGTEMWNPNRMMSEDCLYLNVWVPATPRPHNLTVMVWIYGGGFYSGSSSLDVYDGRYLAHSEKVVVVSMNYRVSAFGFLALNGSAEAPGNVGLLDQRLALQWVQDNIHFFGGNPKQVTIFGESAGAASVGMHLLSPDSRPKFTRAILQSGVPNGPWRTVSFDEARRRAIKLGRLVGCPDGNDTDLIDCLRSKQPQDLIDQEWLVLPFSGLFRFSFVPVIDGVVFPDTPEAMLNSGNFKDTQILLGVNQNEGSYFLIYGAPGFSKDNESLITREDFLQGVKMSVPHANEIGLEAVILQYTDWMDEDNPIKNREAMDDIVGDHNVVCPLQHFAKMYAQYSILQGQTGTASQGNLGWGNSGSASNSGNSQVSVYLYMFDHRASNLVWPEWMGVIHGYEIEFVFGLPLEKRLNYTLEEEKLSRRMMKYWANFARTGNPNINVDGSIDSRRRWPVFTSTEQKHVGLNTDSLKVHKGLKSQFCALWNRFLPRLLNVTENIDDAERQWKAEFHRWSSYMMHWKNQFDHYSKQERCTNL
Butyrylcholinesterase, sequence (Q9JKC1 whole entry): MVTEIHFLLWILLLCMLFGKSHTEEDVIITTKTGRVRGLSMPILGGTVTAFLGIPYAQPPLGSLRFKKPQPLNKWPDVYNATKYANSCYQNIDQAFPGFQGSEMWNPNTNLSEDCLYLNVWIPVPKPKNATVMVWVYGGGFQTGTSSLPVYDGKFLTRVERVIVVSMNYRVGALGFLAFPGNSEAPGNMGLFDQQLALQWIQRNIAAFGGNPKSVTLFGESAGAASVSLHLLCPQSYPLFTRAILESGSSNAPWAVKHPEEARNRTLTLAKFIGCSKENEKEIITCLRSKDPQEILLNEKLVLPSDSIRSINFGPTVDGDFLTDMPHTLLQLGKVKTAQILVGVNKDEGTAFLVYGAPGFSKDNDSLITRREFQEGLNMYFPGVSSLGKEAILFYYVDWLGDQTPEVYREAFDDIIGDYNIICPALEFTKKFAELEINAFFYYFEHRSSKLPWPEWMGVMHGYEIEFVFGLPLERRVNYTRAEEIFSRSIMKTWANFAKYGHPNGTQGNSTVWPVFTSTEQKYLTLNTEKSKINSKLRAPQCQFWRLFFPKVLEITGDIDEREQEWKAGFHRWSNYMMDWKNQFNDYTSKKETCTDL
Acetylcholinesterase (Homo sapiens, UniProt P22303), sequence (P22303 whole entry): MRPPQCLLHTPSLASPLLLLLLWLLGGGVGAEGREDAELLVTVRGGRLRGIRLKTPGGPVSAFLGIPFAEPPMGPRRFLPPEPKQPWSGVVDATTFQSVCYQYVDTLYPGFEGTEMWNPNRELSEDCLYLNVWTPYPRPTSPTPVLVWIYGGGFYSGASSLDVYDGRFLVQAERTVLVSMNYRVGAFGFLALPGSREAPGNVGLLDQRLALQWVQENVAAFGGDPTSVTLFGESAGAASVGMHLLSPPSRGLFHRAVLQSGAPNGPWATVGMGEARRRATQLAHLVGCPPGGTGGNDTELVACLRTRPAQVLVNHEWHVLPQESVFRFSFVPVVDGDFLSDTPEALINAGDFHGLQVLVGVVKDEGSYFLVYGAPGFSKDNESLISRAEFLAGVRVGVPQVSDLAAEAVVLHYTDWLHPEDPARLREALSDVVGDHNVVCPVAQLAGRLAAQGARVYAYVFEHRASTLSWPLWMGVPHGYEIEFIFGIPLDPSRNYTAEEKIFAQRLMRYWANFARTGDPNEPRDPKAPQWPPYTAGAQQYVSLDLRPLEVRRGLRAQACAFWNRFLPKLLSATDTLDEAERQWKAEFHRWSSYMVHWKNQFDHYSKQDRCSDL

CCN(CCCCCCNC(=O)c1cc(O)c(C(=O)NCCCCCCN(CC)Cc2ccccc2OC)cc1O)Cc1ccccc1OC
inhibition at 2.5 µM [1]: 33.3% | inhibition at 10 µM [2]: 63.3% | inhibition at 2.5 µM [3]: 20.6% | inhibition (Homo sapiens [4]): Dose-dependent effect | IC50 (Butyrylcholinesterase): > 100 µM | IC50 (Acetylcholinesterase [5]): 6.75 µM | inhibition (Homo sapiens [6]): Dose-dependent effect | inhibition [7]: 99.6% | inhibition [8]: 89.9% | inhibition at 10 µM [9]: 50.6% | IC50 (Acetylcholinesterase [10]): 1.68 µM | Activity [11]: Non-Toxic | inhibition (Homo sapiens [12]): inactive | Activity [13]: 85.3% | Activity [14]: 83.8% | Activity [15]: Non-Toxic | Activity [16]: Non-Toxic | Papp at 18 h, 100 ug/ml [17]: 55.4 nm/s | Activity [18]: Non-Toxic | Activity [19]: 1.43 equiv | IC50 [20]: 3.31 µM

CCN(CCCNC(=O)c1cc(O)c(C(=O)NCCCN(CC)Cc2ccccc2OC)cc1O)Cc1ccccc1OC
inhibition at 2.5 µM [1]: 35% | inhibition at 10 µM [2]: 50.8% | inhibition at 2.5 µM [3]: 28.2% | inhibition (Homo sapiens [4]): Dose-dependent effect | IC50 (Butyrylcholinesterase): > 100 µM | IC50 (Acetylcholinesterase [5]): 11.4 µM | inhibition (Homo sapiens [6]): Dose-dependent effect | inhibition [7]: 98.2% | inhibition [8]: 88.8% | inhibition at 10 µM [9]: 41.1% | IC50 (Acetylcholinesterase [10]): 0.67 µM | Activity [11]: Non-Toxic | inhibition (Homo sapiens [12]): inactive | Activity [13]: 73.1% | Activity [14]: 77.3% | Activity [15]: Non-Toxic | Activity [16]: Non-Toxic | Papp at 18 h, 100 ug/ml [17]: 42.3 nm/s | Activity [18]: Non-Toxic | Activity [19]: 1.1 equiv | IC50 [20]: 2.41 µM

COc1ccccc1CN(C)CCCCNC(=O)c1cc(O)c(C(=O)NCCCCN(C)Cc2ccccc2OC)cc1O
inhibition at 2.5 µM [1]: 36.7% | inhibition at 10 µM [2]: 57.5% | inhibition at 2.5 µM [3]: 32.9% | inhibition (Homo sapiens [4]): Dose-dependent effect | IC50 (Butyrylcholinesterase): 19.2 µM | IC50 (Acetylcholinesterase [5]): 5.87 µM | inhibition (Homo sapiens [6]): Dose-dependent effect | inhibition [7]: 98.6% | inhibition [8]: 65.4% | inhibition at 10 µM [9]: 59.4% | IC50 (Acetylcholinesterase [10]): 7.37 µM | Activity [11]: Non-Toxic | inhibition (Homo sapiens [12]): inactive | Activity [13]: 76.3% | Activity [14]: 80.3% | Activity [15]: Non-Toxic | Activity [16]: Non-Toxic | Activity [18]: Non-Toxic | Activity [19]: 0.64 equiv | IC50 [20]: 3.45 µM

O=C(O)c1ccccc1O [SALICYLIC ACID]
IC50 (Acetylcholinesterase [21]): 346 µM

CCN(CCCCCCNC1=CC(=O)C(NCCCCCCN(CC)Cc2ccccc2OC)=CC1=O)Cc1ccccc1OC [MEMOQUIN]
IC50 (Acetylcholinesterase [22]): 0.00155 µM | Activity [19]: 0.77 equiv
